B1: tRNA (parent)
chain: GUUCCGUUGGCGUAAUGGUAACGCGUCUCCCUCCUAAGGAGAAGACUGCGGGUUCGAGUCCCGUACGGAACG

This sample holds only a part of the variants without activity. A value given as a limit tells only on which side of the number the result lay.

Data on 38 variants can be found in the RNAGym collection of RNA variant scans (doi:10.1126/science.aae0568).

In the data set the parent is B1. Description: yeast fitness relative to wild type (ratio to wild type); higher = fitter; tRNA-Arg(CCU), competitive growth, 37 C, YPD. Summed up: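 Genotype frequency changes were the basis for Darwinian fitness relative to wild type. The frequencies came from 100-nucleotide paired-end sequencing of gene amplicons from the start population and each end population of pooled yeast strains with tRNA-Arg(CCU) gene variants at the native locus. Competition ran in YPD at 37°C for 24 hours in six replicates, genotypes needed ≥ 100 starting reads, and estimates < 0.5 were set to 0.5.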
Regarding GUUCCGUUAGCGUAAUGGUAACGCGUCUUCCUCCUAAGGAGAAGACAGCGGGUUCGAGUCCCGUUCGGAACG [G9A C29U U47A A65U], the yeast fitness is no more than 0.5.

Consider GUUCCGUUAGCGUAAUGGUAACGCGUCUCCCUUCUAAGGAGAAGACUGCGGGUUGGAGUCCCGUACGGAACG [G9A C33U C55G], for which the yeast fitness worked out at 0.66.

As to GUUCCGUUAGCGUAAUGGUAACGCGUCUACCUCCUAGGGAGAAGACUGCGGGUUCGAAUCCCGUACGGAACG [G9A C29A A37G G58A], the yeast fitness came to 0.571.

GUUCCGUUAACGUAAUGGUAACGCGUCUCCGUCCUAAGGAGAAGACUGCGGAUUCGAGUCCAGUACGGAACG [G9A G10A C31G G52A C62A]: the yeast fitness was no more than 0.5.

GUUCCGUUAGCGUAAUGGUAACGCGUCUCCCUCCUAAGGAGAAGACUGUGGGUUAGAGUCCCGUACGGAACG [G9A C49U C55A]: the yeast fitness is no more than 0.5.

Regarding GUUCCGUUAGCGUAAUGGUAACGCGUCUCCCUCGUAAGGAGAAGACUGCGGGUUCGAGUCCCGUAUGGAACG [G9A C34G C66U], the yeast fitness was no more than 0.5.

On to GUUCCGUUAGCGUAAUGGUAACGCGUCUGCCUCCUAAGGAGAAAACUGCGGGUUCGAGUCCCGUACGGAACG [G9A C29G G44A], for which the yeast fitness worked out at 0.614.

On to GUUCCGUUAGCGUAAUGGUAACGCGUCUCCCUGCUAAGGAGAAAACUGGGGGUUCGAGUCCCGUACGGAACG [G9A C33G G44A C49G], for which the yeast fitness worked out at 0.607.

For GUUCCGUUACCGUAAUGGUAACGCGUCUCCCUCAUAAGGAGAAGACUGCGGGUUCGAGUCCCGUACGGAACG [G9A G10C C34A], the yeast fitness was no more than 0.5.

Take GUUCCGUUAGCGUAAUGGUAACGCGUCUCCCUUCUCAGGAGAAGCCUACGGGUUAGAGUCCCGUACGGAACG [G9A C33U A36C A45C G48A C55A]: the yeast fitness was no more than 0.5.

For the variant GUUCCGUUAGCGUAAUGGUAACGCGUCUCCUUCCUAAGGCGAAGACUGCGGGUUCGAGUCCCGUAAGGAACG [G9A C31U A40C C66A], the yeast fitness was no more than 0.5.

For GUUCCGUUAGCGUAAUGGUAACGCGUCUCACUCCUAAGGAGCAGACUGCGGGUUCGAGUCCCGUACGGAACG [G9A C30A A42C], the yeast fitness stood at 0.562.

In the case of GUUCCGUUAGCGUAAUGGUAACGCGUCUCCCUCGUAAGGAGAAGACUGCGGGCUCGCGUCCCGUACGGUACG [G9A C34G U53C A57C A69U], the yeast fitness is no more than 0.5.

GUUCCGUUAGCGUAAUGGUAACGCGUGUCCGUCCUUAGGGGAAGACUACGGAUUCGAGUACCGUACGGAACG [G9A C27G C31G A36U A40G G48A G52A C60A]: the yeast fitness was 0.575.

Turning to GUUCCGUUAGCGUAAUGGUAACGCGUAUCCCUCCUAAGGAGCAGACUGGGCGUUGGAGUCCCGUAUGGAACG [G9A C27A A42C C49G G51C C55G C66U], the yeast fitness is no more than 0.5.

With GUUCCGUUAGCGUAAUGGUAACGCGUCUCCCUCCUAAGGAGAAGACUGCGGGUUCGAGUCCUGUACGGAUCG [G9A C62U A70U], the yeast fitness was 0.68.

With GUUCCGUUAGCGUAAUGGUAACGCGUCUCCCUCAUAAGGAGAAGACUGCGGGUUCGAAUCCCGUACGGACCG [G9A C34A G58A A70C], the yeast fitness is no more than 0.5.

On to GUUCCGUUAGCGUAAUGGUAACGCGUCUCCCUUCUAUGGAGAAGACUGCGGGUUCGAGUCCCGUACGGAACG [G9A C33U A37U], for which the yeast fitness turned out to be 0.605.

Take GUUCCGUUAGCGUAAUGGUAACGCGUCUCCCUCAUAAGGAGAAGCCUGCGGGUUCGAGUCCCGUACGGAACG [G9A C34A A45C]: the yeast fitness came to 0.541.

For the variant GUUCCGUUAGCGUAAUGGUAACGCGUCUCCCUCCUAAGGAGAAGACUGCGGGUUCGAGUCCCGUAGGGAACG [G9A C66G], the yeast fitness is 0.703.

Turning to GUUCCGUUAGCGUAAUGGUAACGCGUCUCCCUCCUAAGGAGAAGACUGCGGGUUCGAGUCCCGUAAGGAACG [G9A C66A], the yeast fitness stood at 0.775.

Take GUUCCGUUAGCGUAAUGGUAACGCGUCUCCUUCCUAAGGAGAAGACUGCGGGAUCGAGUCCCGUACGGAACG [G9A C31U U53A]: the yeast fitness was determined as 0.638.

With GUUCCGUUAGCGUAAUGGUAACGCGUGUACCUCCUAAGGAGAAGACUGGGGGUUCGAGUCCCGUACGGAACG [G9A C27G C29A C49G], the yeast fitness is no more than 0.5.

Regarding GUUCCGUUAGCGUAAUGGUAACGUGUCUCUCGCCUAAGGAGAAGACUGCGGGUUCGAGUCCCGUCGGGAACG [G9A C24U C30U U32G A65C C66G], the yeast fitness was no more than 0.5.

Consider GUUCCGUUAGCGUAAUGGUAACGCGUUUCCCUCCUGAGGAGAAGACUGCGGGUUCGAGUCCCGUACGGAACG [G9A C27U A36G], for which the yeast fitness was determined as 0.59.

In the case of GUUCCGUUAGCGUAAUGGUAACGUGUCUCCCUCCUAAGGAGAAGACUGCGGGUUCGAGUCCCGUACGGAACG [G9A C24U], the yeast fitness turned out to be 0.997.

For the variant GUUCCGUUAGCGUAAUGGUAACGCGUCUCCCUCCUAAGGAGAAGAGUGCGGGCUCGAGUCCCGUGCGGAACG [G9A C46G U53C A65G], the yeast fitness was no more than 0.5.

As to GUUCCGUUAGCGUAAUGGUAACGCGUCUUCCUCCUAAGGAGAAGACAGCGGGUUCGGGUCCCGUACGGAACG [G9A C29U U47A A57G], the yeast fitness was no more than 0.5.

As for GUUCCGUUAGCGUAAUGGUAACGCGUGUCCUUCCUAAGGAGAAGACUGGGGGUUCGACUCCCGUACGGAACG [G9A C27G C31U C49G G58C], the yeast fitness is no more than 0.5.

For GUUCCGUUAGCGUAAUGGUAACGCGUCUCCUUCCUAAGGGGAAGACUGCGGCUUCGAGUCCCGUGCGGGACG [G9A C31U A40G G52C A65G A69G], the yeast fitness was no more than 0.5.

Take GUUCCGUUAGCGUAAUGGUAACGCGUCUCCCUCUUAAGGAGAAGACUGCGGGUUCGAGUCCCGUACGGAACG [G9A C34U]: the yeast fitness was 0.793.

For GUUCCGUUAGCGUAAUGGUAACGCGUCUCCCUCAUAAGGAGAAGACUGCGGGUUCGAGUCCCGUACGGAACG [G9A C34A], the yeast fitness worked out at 0.704.

With GUUCCGUUAGCGUAAUGGUAACGCGUCUGCCUCCUAAGGAGAAGACUGCGGGGUCGAGUCCCGUACGGAACG [G9A C29G U53G], the yeast fitness is no more than 0.5.

As for GUUCCGUUAGCGUAAUGGUAACGCGUCUCCCUCCUAAGGAGAAGACUGCGGGUUCGAGUCCUGUACGGAACG [G9A C62U], the yeast fitness was determined as 0.916.

In the case of GUUCCGUUAGCGUAAUGGUAACGCGUCUCCCUCCUAAGGAGAAGACUGCGGGUUCGAGUCCGGUACGGAACG [G9A C62G], the yeast fitness came to 0.896.

For the variant GUUCCGUUAGCGUAAUGGUAACGCGUCUCCCUCCUAAGGAGAAGACUGGGGGUUCGAGUCCCGUACGGAACG [G9A C49G], the yeast fitness was 0.896.

Regarding GUUCCGUUAGCGUAAUGGUAACGCGUCUCCCUCCUAAGGAGAAGACUGAGGGUUCGAGUCCCGUACGGAACG [G9A C49A], the yeast fitness stood at 0.654.

Consider GUUCCGUUAGCGUAAUGGUAACGCGUCUCCCUCCUAAGGAGAAGACUGCGGGUUCGAGUCCAGUAUGGAACG [G9A C62A C66U], for which the yeast fitness is no more than 0.5.
